Experimental data published in ChEMBL document CHEMBL1134669, “N-Succinyl-(beta-alanyl-L-leucyl-L-alanyl-L-leucyl)doxorubicin: an extracellularly tumor-activated prodrug devoid of intravenous acute toxicity” (2001).

Experiments:
Mus musculus [1] = assay: Effect of heparin pretreatment on the acute toxicity when 0 IU of heparin administered; Activity as % of animals; type: functional
In short: (§1)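 Male OF-1 mice; heparin (low molecular weight, 0, 4000 or 8000 IU in 0.9% NaCl, filter-sterilized) given ip or iv 1 h before iv bolus of prodrug in 0.9% NaCl (10 µL/g body weight) at 172.4 µmol/kg. Acute toxicity scored as % of animals; survival time recorded in days. At least 3 animals per experiment.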

Mus musculus [2] = assay: Minimum survival time after heparin pretreatment to mice at 0 IU of heparin administered
Mus musculus [3] = assay: Effect of heparin pretreatment on the acute toxicity when 4000 IU of heparin administered ip; Activity as % of animals; type: functional; in short: as §1
Mus musculus [4] = assay: Effect of heparin pretreatment on the acute toxicity when 8000 IU of heparin administered ip; type: functional; in short: as §1
Mus musculus [5] = assay: Maximum survival time after heparin pretreatment to mice at 4000 IU of heparin administered intraperitoneally; type: functional; in short: as §1
Mus musculus [6] = assay: Maximum survival time after heparin pretreatment to mice at 4000 IU of heparin administered intravenously; type: functional; in short: as §1
Mus musculus [7] = assay: Maximum survival time after heparin pretreatment to mice at 8000 IU of heparin administered intraperitoneally; type: functional; in short: as §1
Mus musculus [8] = assay: Effect of heparin pretreatment on the acute toxicity when 4000 IU of heparin administered iv; Activity as % of animals; type: functional; in short: as §1

| Compound | Acute toxicity (Mus musculus [1]) [%] | min survival time (Mus musculus [2]) [days] | Acute toxicity (Mus musculus [3]) [%] | Acute toxicity (Mus musculus [4]) [%] | MST (Mus musculus [5]) [days] | MST (Mus musculus [6]) [days] | MST (Mus musculus [7]) [days] | Acute toxicity (Mus musculus [8]) [%] |
| --- | --- | --- | --- | --- | --- | --- | --- | --- |
| COc1cccc2c1C(=O)c1c(O)c3c(c(O)c1C2=O)C[C@@](O)(C(=O)CO)C[C@@H]3O[C@H]1C[C@H](NC(=O)[C@H](CC(C)C)NC(=O)[C@H](C)NC(=O)[C@H](CC(C)C)NC(=O)CCNC(=O)CCC(=O)[O-])[C@H](O)[C@H](C)O1.[Na+] | 0 | 9 | – | – | – | – | – | – |
| CC(O)C(=O)O.COc1cccc2c1C(=O)c1c(O)c3c(c(O)c1C2=O)C[C@@](O)(C(=O)CO)C[C@@H]3O[C@H]1C[C@H](NC(=O)[C@H](CC(C)C)NC(=O)[C@H](C)NC(=O)[C@H](CC(C)C)NC(=O)CCN)[C@H](O)[C@H](C)O1 | 100 | 0 | 37 | 0 | 9 | 11 | 11 | 33 |
